Results as given in paper PMC4303578 (Chemical Science, 2014).

System: His6–FzmG
Experiment: O2 consumption, Hansatech O2 electrode
Type: biochemical
Settings: alpha-KG 1 mM (saturating), Fe(II)
Summary of the method: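 Apparent steady-state kinetics by Clark-type O2 electrode. Phosphonic acid substrate concentration varied; α-KG held at 1 mM (saturating). Enzyme held constant at 3.7 μM for most substrates and 9.25 μM for one. Reactions were started by adding enzyme. Initial O2-consumption rates were measured in triplicate. Km was taken from nonlinear Michaelis–Menten regression.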

Structure (SMILES) | Km (3.7 μM enzyme) [µM] | Km (9.25 μM enzyme) [µM]
COC(=O)CP(=O)(O)O [Me-PnA] | 80 ± 20 | –
O=C(O)CP(=O)(O)O [PnA] | – | 8000 ± 1000
O=CCP(=O)(O)O [PnAA] | 800 ± 300 | –
O=P(O)(O)CCO [2-HEP] | 210 ± 40 | –
